In ChEMBL document CHEMBL5154634, “A Modular Synthetic Route Involving N-Aryl-2-nitrosoaniline Intermediates Leads to a New Series of 3-Substituted Halogenated Phenazine Antibacterial Agents” (J Med Chem, 2021):
≈ marks a conversion by molar mass, not a printed value. Calls of active or inactive are those of the source. No cut-off for these calls is given here.

Experiments:
[1] = test system: Staphylococcus aureus; assay: Antibacterial activity against methicillin-resistant Staphylococcus aureus BAA-1707 assessed as bacterial growth inhibition incubated for 16 hrs by broth microdilution susceptibility test; type: functional
Method in brief: (§1)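 CLSI broth microdilution with 11 twofold dilutions (0.05–50 μM). About 10^5 cells per well from a log-phase culture. DMSO vehicle up to 0.5% v/v. At least three independent experiments.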

[2] = test system: Staphylococcus aureus; assay: Antibacterial activity against methicillin-resistant Staphylococcus aureus BAA-44 assessed as bacterial growth inhibition incubated for 16 hrs by broth microdilution susceptibility test; type: functional
Method in brief: (§2)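 CLSI broth microdilution with 11 twofold dilutions (0.05–50 μM). Medium was LB for the staphylococci and BHI for VRE 700221. About 10^5 cells per well from a log-phase culture. […] DMSO vehicle up to 0.5% v/v. At least three independent experiments.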

[3] = test system: Staphylococcus epidermidis; assay: Antibacterial activity against methicillin-resistant Staphylococcus epidermidis ATCC 35984 assessed as bacterial growth inhibition incubated for 16 hrs by broth microdilution susceptibility test; type: functional; method in brief: as §1
[4] = test system: Enterococcus faecium; assay: Antibacterial activity against vancomycin-resistant Enterococcus faecium ATCC 700221 assessed as bacterial growth inhibition incubated for 16 hrs by broth microdilution susceptibility test; type: functional; method in brief: as §2
[5] = test system: Enterococcus faecalis; assay: Antibacterial activity against Enterococcus faecalis OG1RF ATCC 47077 assessed as bacterial growth inhibition incubated for 16 hrs by broth microdilution susceptibility test; type: functional
[6] = test system: Staphylococcus epidermidis; assay: Antibacterial activity against Staphylococcus epidermidis ATCC 12228 assessed as bacterial growth inhibition by broth microdilution method; type: functional
[7] = test system: Mycobacterium tuberculosis; assay: Antibacterial activity against Mycobacterium tuberculosis CDC1551 assessed as bacterial growth inhibition incubated for 5 days by luminescence based analysis; type: functional; conditions: CDC1551, 120 h, time 5 day
Method in brief: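 Bioluminescent Mtb-lux CDC1551 reporter grown in Middlebrook 7H9 with 0.05% Tween 80, 10% OADC and kanamycin to OD600 0.4–0.8, then diluted to OD600 0.02. Added to twofold drug dilutions (0.003–200 μM). Incubated 5 days at 37 °C, 5% CO2. Luminescence read against 1% DMSO and 10 μM rifampicin controls to give % growth inhibition. MIC taken from a modified Gompertz fit.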

[8] = test system: HeLa; assay: Cytotoxicity against human HeLa cells assessed as reduction in cell viability incubated for 24 hrs by LDH release assay; type: toxicity, cell-based
Method in brief: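 HeLa cells in DMEM with 10% FBS, treated at 70–80% confluence with 25, 50 and 100 μM for 24 h. LDH in supernatant measured by 30 min reaction at room temperature, then stop solution and absorbance at 490 nm. Controls: 2% Triton X-100 (maximum), medium only, DMSO vehicle. Three independent experiments.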

[9] = test system: J774; assay: Cytotoxicity against mouse J774 cells assessed as reduction in cell viability […] by Alamar blue assay; type: toxicity, cell-based
[10] = test system: HepG2; assay: Cytotoxicity against human HepG2 cells assessed as reduction in cell viability […] by Alamar blue assay; type: toxicity, cell-based
[11] = test system: Staphylococcus aureus; assay: Antibiofilm activity against methicillin-resistant Staphylococcus aureus BAA-1707 biofilms assessed as biofilm eradication incubated for 24 hrs followed by incubation for 24 hrs in fresh medium by Calgary biofilm device assay; type: functional
Method in brief: (§3)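 Calgary biofilm device. Mid-log culture diluted 1000-fold in TSB with 0.5% glucose; biofilms grown on pegs 24 h at 37 °C. Pegs washed and challenged with twofold compound dilutions for 24 h at 37 °C, then moved to fresh medium for 24 h. MBEC is the lowest concentration leaving wells non-turbid. At least three independent experiments.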

[12] = test system: Staphylococcus aureus; assay: Bactericidal activity against methicillin-resistant Staphylococcus aureus BAA-44 planktonic cells assessed as planktonic eradication incubated for 24 hrs followed by incubation for overnight in fresh medium by Calgary biofilm device assay; type: functional
Method in brief: (§4)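 Calgary biofilm device. Biofilms grown 24 h at 37 °C in TSB with 0.5% glucose, then challenged 24 h with twofold compound dilutions. 20 μL of challenge medium transferred into fresh TSB with 0.5% glucose and incubated overnight at 37 °C. MBC is the concentration with no visible turbidity. At least three independent experiments.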

[13] = test system: Staphylococcus aureus; assay: Antibiofilm activity against methicillin-resistant Staphylococcus aureus BAA-44 biofilms assessed as biofilm eradication incubated for 24 hrs followed by incubation for 24 hrs in fresh medium by Calgary biofilm device assay; type: functional; method in brief: as §3
[14] = test system: Staphylococcus epidermidis; assay: Bactericidal activity against methicillin-resistant Staphylococcus epidermidis ATCC 35984 planktonic cells assessed as planktonic eradication incubated for 24 hrs followed by incubation for overnight in fresh medium by Calgary biofilm device assay; type: functional; method in brief: as §4
[15] = test system: Staphylococcus epidermidis; assay: Antibiofilm activity against methicillin-resistant Staphylococcus epidermidis ATCC 35984 biofilms assessed as biofilm eradication incubated for 24 hrs followed by incubation for 24 hrs in fresh medium by Calgary biofilm device assay; type: functional; method in brief: as §3
[16] = test system: Enterococcus faecium; assay: Bactericidal activity against methicillin-resistant vancomycin-resistant Enterococcus faecium ATCC 700221 planktonic cells assessed as planktonic eradication incubated for 24 hrs followed by incubation for overnight in fresh medium by Calgary biofilm device assay; type: functional; method in brief: as §4
[17] = test system: Enterococcus faecium; assay: Antibiofilm activity against methicillin-resistant vancomycin-resistant Enterococcus faecium ATCC 700221 biofilms assessed as biofilm eradication incubated for 24 hrs followed by incubation for 24 hrs in fresh medium by Calgary biofilm device assay; type: functional; method in brief: as §3
[18] = test system: Enterococcus faecalis; assay: Bactericidal activity against […] Enterococcus faecalis OG1RF ATCC 47077 planktonic cells assessed as planktonic eradication incubated for 24 hrs followed by incubation for overnight in fresh medium by Calgary biofilm device assay; type: functional
Method in brief: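 Calgary biofilm device in BHI. Biofilms grown 24 h at 37 °C and challenged 24 h with twofold compound dilutions. Challenge medium subcultured 1:10 into fresh BHI overnight at 37 °C. MBC is the concentration with no turbidity. At least three independent experiments.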

[19] = test system: Enterococcus faecalis; assay: Antibiofilm activity against Enterococcus faecalis OG1RF ATCC 47077 biofilms assessed as biofilm eradication incubated for 24 hrs followed by incubation for 24 hrs in fresh medium by Calgary biofilm device assay; type: functional
Method in brief: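 Calgary biofilm device. Biofilms grown 24 h at 37 °C in BHI from mid-log culture diluted 1000-fold. Pegs washed and then challenged 24 h with twofold serial dilutions. Pegs moved to fresh BHI for 24 h recovery. MBEC = lowest concentration leaving no turbidity; at least three independent experiments.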

[20] = test system: Erythrocyte; assay: Hemolytic activity against human RBC at 200 uM measured after 1 hr; type: toxicity, cell-based
Method in brief: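 2% hRBCs exposed to compound at 200 μM final, added from DMSO stock, for 1 h at 37 °C. Supernatant OD read at 405 nm. Hemolysis normalized between DMSO (0%) and Triton X (100%); three independent experiments.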

[21] = test system: Staphylococcus aureus; assay: Induction of iron starvation in methicillin-resistant Staphylococcus aureus BAA-1707 biofilms assessed as upregulation of sfaA gene expression at 1 uM incubated for 4 hrs by RT-qPCR analysis; type: functional
Method in brief: (§5)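 MRSA BAA-1707 grown in TSB with 0.5% glucose to OD600 ~0.8–1.0, then biofilms formed 20 h at 37 °C statically in gelatin-coated 24-well plates. Biofilms treated 4 h at 37 °C with compound (1 μM or 1/10 MBEC) or DMSO vehicle. RNA extracted; only RIN ≥7 samples used. One-step SYBR RT-qPCR; ΔCT normalised to ptaA. Three independent experiments.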

[22] = test system: Staphylococcus aureus; assay: Induction of iron starvation in methicillin-resistant Staphylococcus aureus BAA-1707 biofilms assessed as upregulation of sfaA gene expression at 1/10XMBEC incubated for 4 hrs by RT-qPCR analysis; type: functional; method in brief: as §5
[23] = test system: Staphylococcus aureus; assay: Induction of iron starvation in methicillin-resistant Staphylococcus aureus BAA-1707 biofilms assessed as upregulation of sbnC gene expression at 1 uM incubated for 4 hrs by RT-qPCR analysis; type: functional; method in brief: as §5
[24] = test system: Staphylococcus aureus; assay: Induction of iron starvation in methicillin-resistant Staphylococcus aureus BAA-1707 biofilms assessed as upregulation of sbnC gene expression at 1/10XMBEC incubated for 4 hrs by RT-qPCR analysis; type: functional; method in brief: as §5
[25] = test system: Staphylococcus aureus; assay: Induction of iron starvation in methicillin-resistant Staphylococcus aureus BAA-1707 biofilms assessed as upregulation of isdB gene expression at 1 uM incubated for 4 hrs by RT-qPCR analysis; type: functional; method in brief: as §5
[26] = test system: Staphylococcus aureus; assay: Induction of iron starvation in methicillin-resistant Staphylococcus aureus BAA-1707 biofilms assessed as upregulation of isdB gene expression at 1/10XMBEC incubated for 4 hrs by RT-qPCR analysis; type: functional; method in brief: as §5
[27] = test system: Staphylococcus aureus; assay: Induction of iron starvation in methicillin-resistant Staphylococcus aureus BAA-1707 biofilms assessed as upregulation of MW0695 gene expression at 1 uM incubated for 4 hrs by RT-qPCR analysis; type: functional; method in brief: as §5
[28] = test system: Staphylococcus aureus; assay: Induction of iron starvation in methicillin-resistant Staphylococcus aureus BAA-1707 biofilms assessed as upregulation of MW0695 gene expression at 1/10XMBEC incubated for 4 hrs by RT-qPCR analysis; type: functional; method in brief: as §5
[29] = Dissociation constant, pKa of the compound at 125 uM by UV-vis spectrophotometric analysis; type: physicochemical; conditions: 125 µM
Method in brief: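 Compound at 125 μM final in phosphate buffers (KH₂PO₄/Na₂HPO₄) in 1:1 water/methanol, pH 4.07–9.66; ammonium hydroxide added for pH above 9.80. UV-vis scans 200–800 nm to find λmax of phenol and phenolate forms. Absorbance at each λmax plotted against pH.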

[30] = test system: Staphylococcus aureus; assay: Antibacterial activity against methicillin-resistant Staphylococcus aureus clinical isolate 1 assessed as bacterial growth inhibition; type: functional
[31] = test system: Staphylococcus aureus; assay: Antibacterial activity against methicillin-resistant Staphylococcus aureus clinical isolate 2 assessed as bacterial growth inhibition; type: functional
[32] = test system: Staphylococcus aureus; assay: Antibacterial activity against methicillin-resistant Staphylococcus aureus 129 assessed as bacterial growth inhibition; type: functional
[33] = test system: Staphylococcus aureus; assay: Antibacterial activity against methicillin-resistant Staphylococcus aureus 147 assessed as bacterial growth inhibition; type: functional
[34] = test system: Staphylococcus aureus; assay: Antibacterial activity against methicillin-resistant Staphylococcus aureus 138 assessed as bacterial growth inhibition; type: functional
[35] = test system: Staphylococcus aureus; assay: Antibacterial activity against methicillin-resistant Staphylococcus aureus 156 assessed as bacterial growth inhibition; type: functional

Oc1c(Br)ccc2nc3ccccc3nc12
MIC [1]: 3.13 µM (≈ 0.861 µg/mL)
MIC [2]: 3.13 µM (≈ 0.861 µg/mL)
MIC [3]: 3.13 µM (≈ 0.861 µg/mL)
MIC [4]: 6.25 µM (≈ 1.72 µg/mL)
MIC [5]: 18.8 µM (≈ 5.17 µg/mL)
MIC [6]: 6.25 µM (≈ 1.72 µg/mL)

Oc1c(Br)cc(Br)c2nc3ccccc3nc12
MIC [3]: 2.35 µM (≈ 0.832 µg/mL)
MIC [5]: 12.5 µM (≈ 4.43 µg/mL)
MIC [7]: 13.7 µM (≈ 4.85 µg/mL)
IC50 [8]: > 100 µM
IC50 [9]: > 100 µM
IC50 [10]: > 100 µM
MBEC [11]: 100 µM
MBC [12]: 37.5 µM (≈ 13.3 µg/mL)
MBEC [13]: 75 µM
MBC [14]: 25 µM (≈ 8.85 µg/mL)
MBEC [15]: 50 µM
MBC [16]: 18.8 µM (≈ 6.66 µg/mL)
MBEC [17]: 12.5 µM
MBC [18]: 25 µM (≈ 8.85 µg/mL)
MBEC [19]: >200 µM
Activity [20]: <= 1%
Activity [21]: Active
Activity [22]: Active
Activity [23]: Active
Activity [24]: Active
Activity [25]: Active
Activity [26]: Active
Activity [27]: Active
Activity [28]: Active
pKa [29]: 7.12
MIC [30]: 1.25 µM (≈ 0.443 µg/mL)
MIC [31]: 1.25 µM (≈ 0.443 µg/mL)
MIC [32]: 1.25 µM (≈ 0.443 µg/mL)
MIC [33]: 1.25 µM (≈ 0.443 µg/mL)
MIC [34]: 1.25 µM (≈ 0.443 µg/mL)
MIC [35]: 1.25 µM (≈ 0.443 µg/mL)
